This is an account of results in ChEMBL document CHEMBL4354819, “Discovery of Novel Small Molecule Dual Inhibitors Targeting Toll-Like Receptors 7 and 8” (J Med Chem, 2019).

Broadly, the IC50 is the concentration needed to halve the response being measured. Usually inhibition stands for the percentage by which the read-out fell short of the control.

Assay type in all cases: cell-based
For one assay, the target named is T1, Toll-like receptor 7 (Homo sapiens, UniProt Q9NYK1).
T1 sequence (Q9NYK1 whole entry): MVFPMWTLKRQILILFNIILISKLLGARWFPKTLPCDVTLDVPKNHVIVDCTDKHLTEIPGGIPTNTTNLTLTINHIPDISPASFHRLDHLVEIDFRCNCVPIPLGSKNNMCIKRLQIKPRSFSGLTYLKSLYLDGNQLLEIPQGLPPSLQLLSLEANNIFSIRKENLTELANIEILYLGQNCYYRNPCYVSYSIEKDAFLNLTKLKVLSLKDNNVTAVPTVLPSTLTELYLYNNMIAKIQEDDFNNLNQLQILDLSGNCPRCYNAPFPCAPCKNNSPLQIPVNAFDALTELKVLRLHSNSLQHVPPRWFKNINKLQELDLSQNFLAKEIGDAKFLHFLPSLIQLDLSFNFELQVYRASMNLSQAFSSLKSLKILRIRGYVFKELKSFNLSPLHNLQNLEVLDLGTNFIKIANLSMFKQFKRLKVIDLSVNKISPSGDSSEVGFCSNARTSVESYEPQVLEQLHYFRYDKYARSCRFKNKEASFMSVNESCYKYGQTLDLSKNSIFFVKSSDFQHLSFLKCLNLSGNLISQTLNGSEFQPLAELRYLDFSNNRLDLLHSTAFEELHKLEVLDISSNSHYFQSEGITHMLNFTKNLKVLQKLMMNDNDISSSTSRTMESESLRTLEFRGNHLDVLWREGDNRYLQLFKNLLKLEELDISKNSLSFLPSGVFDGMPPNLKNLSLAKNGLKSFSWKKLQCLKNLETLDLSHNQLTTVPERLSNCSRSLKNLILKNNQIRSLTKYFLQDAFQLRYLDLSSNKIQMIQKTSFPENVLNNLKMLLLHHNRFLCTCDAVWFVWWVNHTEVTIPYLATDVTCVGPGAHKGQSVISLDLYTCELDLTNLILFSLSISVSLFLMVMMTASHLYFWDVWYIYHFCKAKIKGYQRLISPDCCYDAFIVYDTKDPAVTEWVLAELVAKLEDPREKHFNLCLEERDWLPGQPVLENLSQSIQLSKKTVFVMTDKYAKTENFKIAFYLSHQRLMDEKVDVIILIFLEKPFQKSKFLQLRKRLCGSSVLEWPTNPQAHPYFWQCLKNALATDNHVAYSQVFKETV
Put plainly: Inhibition of human TLR7 expressed in HEK293 cells assessed as reduction in R848-induced NFkappaB production incubated for 16 hrs by quanti-blue SEAP assay. A digest of the protocol: (§1)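 HEK 293-Blue cells stably expressing hTLR7 or hTLR8 with an inducible SEAP reporter were incubated 16 h with compound under 1 µg/mL R848 stimulation. SEAP was read at 620 nm. Data were normalized to the R848 control, and IC50 was taken from concentration-response curves. […] Mean ± s.d., n = 3 independent experiments.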

The target of a further assay is T2, Toll-like receptor 8 (Homo sapiens, UniProt Q9NR97).
T2 sequence (Q9NR97 whole entry): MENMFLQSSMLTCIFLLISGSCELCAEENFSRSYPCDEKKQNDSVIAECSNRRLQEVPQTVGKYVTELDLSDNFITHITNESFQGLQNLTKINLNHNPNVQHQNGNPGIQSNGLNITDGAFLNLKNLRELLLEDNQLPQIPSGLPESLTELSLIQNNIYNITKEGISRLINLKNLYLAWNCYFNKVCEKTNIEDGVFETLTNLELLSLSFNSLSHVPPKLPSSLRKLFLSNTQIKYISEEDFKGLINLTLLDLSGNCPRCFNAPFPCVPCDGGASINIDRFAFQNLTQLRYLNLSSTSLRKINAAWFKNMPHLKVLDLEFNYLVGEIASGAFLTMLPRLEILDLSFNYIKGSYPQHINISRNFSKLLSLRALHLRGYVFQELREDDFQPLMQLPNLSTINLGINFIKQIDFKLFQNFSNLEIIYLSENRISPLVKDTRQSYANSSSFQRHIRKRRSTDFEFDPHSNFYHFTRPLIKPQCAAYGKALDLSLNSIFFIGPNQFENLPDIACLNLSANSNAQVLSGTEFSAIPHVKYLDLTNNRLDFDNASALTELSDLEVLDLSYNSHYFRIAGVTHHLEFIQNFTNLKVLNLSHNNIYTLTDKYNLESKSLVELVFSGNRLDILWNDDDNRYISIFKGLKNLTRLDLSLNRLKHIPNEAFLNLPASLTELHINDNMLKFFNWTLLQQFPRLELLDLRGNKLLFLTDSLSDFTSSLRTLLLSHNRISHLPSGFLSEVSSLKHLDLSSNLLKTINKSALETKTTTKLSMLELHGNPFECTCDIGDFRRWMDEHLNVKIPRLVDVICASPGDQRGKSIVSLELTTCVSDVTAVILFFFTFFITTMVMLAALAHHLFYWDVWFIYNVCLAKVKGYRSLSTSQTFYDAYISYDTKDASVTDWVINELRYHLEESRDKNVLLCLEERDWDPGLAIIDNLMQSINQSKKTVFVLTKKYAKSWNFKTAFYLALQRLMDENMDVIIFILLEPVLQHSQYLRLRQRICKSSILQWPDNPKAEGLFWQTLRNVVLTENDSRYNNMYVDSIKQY
Put plainly: Inhibition of human TLR8 expressed in HEK293 cells assessed as reduction in R848-induced NFkappaB production incubated for 16 hrs by quanti-blue SEAP assay. A digest of the protocol: as §1

For assay [1], the target named is T3, Toll-like receptor 8 (Homo sapiens) (UniProt Q9NR97).
T3 sequence (whole entry): T2 sequence (Q9NR97 whole entry)
Put plainly: Inhibition of human TLR8 expressed in HEK293 cells assessed as reduction in R848-induced NFkappaB production at 50 uM incubated for 16 hrs by quanti-blue SEAP assay relative to control. A digest of the protocol: as §1

Assay [2] addresses T3, Toll-like receptor 8 (Homo sapiens). Put plainly: Inhibition of human TLR8 expressed in HEK293 cells assessed as reduction in R848-induced NFkappaB production at 1.5 to 5 uM incubated for 16 hrs by quanti-blue SEAP assay. A digest of the protocol: (§2)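 Selectivity panel in stably transfected HEK 293-Blue cells, each overexpressing one human TLR with an inducible SEAP reporter. Agonists: Pam3CSK4 (TLR1/2), Pam2CSK4 (TLR2/6), poly(I:C) (TLR3), LPS (TLR4), R848 (TLR7/8), ODN 2006 (TLR9). Cells were exposed to compound for 16 h. Activity = (raw − untreated)/(ligand + solvent − untreated), with ligand + solvent set as 100%.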

For assay [3], the target named is T4, Toll-like receptor 7 (Homo sapiens) (UniProt Q9NYK1).
T4 sequence (whole entry): T1 sequence (Q9NYK1 whole entry)
Put plainly: Inhibition of human TLR7 expressed in HEK293 cells assessed as reduction in resiquimod-induced NFkappaB production at 1.5 to 5 uM incubated for 16 hrs by quanti-blue SEAP assay. A digest of the protocol: as §2

Assay [4] addresses T4, Toll-like receptor 7 (Homo sapiens). Put plainly: Inhibition of human TLR7 expressed in HEK293 cells assessed as reduction in R848-induced NFkappaB production at 50 uM incubated for 16 hrs by quanti-blue SEAP assay relative to control. In outline:
as §1

Take `Fc1cccc(Cl)c1CNc1ccc(Oc2cc(C(F)(F)F)cc(C(F)(F)F)c2)cc1`: the IC50 on Toll-like receptor 7 and at Toll-like receptor 8 was above 50 µM throughout.

Regarding `N#Cc1c(Br)cccc1Oc1ccc(-c2nnco2)cc1`, the IC50 at Toll-like receptor 8 was determined as 0.88 µM. On to `O=C(Nc1ccc(Oc2cc(C(F)(F)F)cc(C(F)(F)F)c2)cc1)c1ccc2nc[nH]c2c1`, for which the inhibition in assay [1] was in the range of 20 to 30%. The 50% inhibitory concentration (IC50) on Toll-like receptor 7 is above 50 µM. In the case of `O=C(Nc1ccc(Oc2cc(Br)cc(C(F)(F)F)c2)cc1)c1c(F)cccc1Cl`, the IC50 on Toll-like receptor 8 came out at 2.32 µM. On to `Cc1nnc(-c2ccc(C(=O)Oc3cccc(Cl)c3C#N)cc2)o1`, for which the inhibition in assay [2] was determined as 0%. With `O=C(Nc1cccc(Oc2cc(C(F)(F)F)cc(C(F)(F)F)c2)c1)c1c(F)cccc1Cl`, the inhibition in assay [3] was found to be 0%. With `O=C(Nc1ccc(Oc2cc(C(F)(F)F)cc(C(F)(F)F)c2)cc1O)c1c(F)cccc1I`, the IC50 on Toll-like receptor 7 worked out at 4.73 µM; at Toll-like receptor 8, 2.63 µM. Turning to `Fc1cccc(I)c1-c1nc2cc(Oc3cc(C(F)(F)F)cc(C(F)(F)F)c3)ccc2[nH]1`, the inhibition in assay [3] and in assay [2] was 0% each time.

As for `Nc1c(Cl)cccc1Oc1ccc(-c2nnco2)cc1`, the concentration for half-maximal inhibition (IC50) at Toll-like receptor 8 came to 5.29 µM. As for `O=C(Nc1ccc(Oc2cc(C(F)(F)F)cc(C(F)(F)F)c2)cc1)c1ncccc1F`, the IC50 at Toll-like receptor 7 was above 50 µM. The inhibition in assay [2] is 0%. In the case of `O=C(Nc1ccc(Oc2cc(Cl)cc(C(F)(F)F)c2)cc1)c1c(F)cccc1Cl`, the half-inhibitory concentration (IC50) on Toll-like receptor 8 was found to be 2.04 µM.

Regarding `O=C(Nc1ccc(Oc2cc(C(F)(F)F)cc(C(F)(F)F)c2)cc1)c1ccc2[nH]ccc2c1`, the inhibition in assay [1] lay within 20 to 30%. Besides, the half-maximal inhibitory concentration (IC50) at Toll-like receptor 7 was above 50 µM. Take `O=C(Nc1ccc(Oc2cc(C(F)(F)F)cc(C(F)(F)F)c2)cc1)c1c(F)c(F)c(F)c(F)c1F`: the inhibition in assay [3] and in assay [2] was 0% in each case. Take `N#Cc1c(Cl)cccc1COc1ccc(-c2nnco2)cc1`: the IC50 at Toll-like receptor 8 was 2.52 µM. Consider `c1ccc(Oc2ccc(-c3nnco3)cc2)cc1`, for which the concentration for half-maximal inhibition (IC50) at Toll-like receptor 8 came to 7.26 µM.

Consider `O=C(Nc1ccc(Oc2cc(O)cc(C(F)(F)F)c2)cc1)c1c(F)cccc1Cl`, for which the inhibition in assay [3] and in assay [2] was 0% each time.

Turning to `O=C(Nc1ccc(Oc2cc(C(F)(F)F)cc(C(F)(F)F)c2)cc1)c1c(F)cccc1OC(F)(F)F`, the IC50 on Toll-like receptor 7 and at Toll-like receptor 8 was above 50 µM throughout. For the compound `O=C(Nc1ccc(Oc2cc(I)cc(C(F)(F)F)c2)cc1)c1c(F)cccc1Cl`, the IC50 on Toll-like receptor 8 is above 5 µM. Turning to `C#Cc1cccc(F)c1C(=O)Nc1ccc(Oc2cc(C(F)(F)F)cc(C(F)(F)F)c2)cc1`, the inhibition in assay [3] and in assay [2] was 0% throughout. As to `O=C(Nc1ccc(Oc2cc(C(F)(F)F)cc(C(F)(F)F)c2)cc1)c1cc(Cl)ccc1F`, the inhibition in assay [4] was in the range of 20 to 30%. Moreover, at Toll-like receptor 8, the IC50 was found to be 1.11 µM. With `O=C(Nc1ccc(Oc2cc(C(F)(F)F)cc(C(F)(F)F)c2)cc1)c1cc(I)ccc1F`, the figures for the inhibition in assay [1] and in assay [3] were 20 to 30% and 0%, respectively. On to `O=C(Nc1ccc(Oc2cc(C(F)(F)F)cc(C(F)(F)F)c2)cc1)C1CCCCC1`, for which the inhibition in assay [3] and in assay [2] was 0% throughout.

For the compound `O=C(Nc1ccc(Oc2cc(C(F)(F)F)cc(C(F)(F)F)c2)cc1)c1sccc1Cl`, the inhibition in assay [3] turned out to be 0%. Besides, the IC50 at Toll-like receptor 8 amounted to 3.2 µM. On to `O=C(Nc1ccc(Oc2cc(C(F)(F)F)cc(C(F)(F)F)c2)cc1)c1c(O)cccc1F`, for which the inhibition in assay [1] and in assay [4] was 20 to 30% in each case. For the compound `O=C(Nc1ccc(Oc2cc(C(F)(F)F)cc(C(F)(F)F)c2)cc1)c1c(F)cccc1Br`, the IC50 at Toll-like receptor 7 turned out to be 1 µM; at Toll-like receptor 8, 6 µM. Regarding `O=C(Nc1ccc(Oc2cc(F)cc(C(F)(F)F)c2)cc1)c1c(F)cccc1Cl`, the 50% inhibitory concentration (IC50) on Toll-like receptor 8 amounted to 1.59 µM.

Turning to `Nc1cccc(F)c1C(=O)Nc1ccc(Oc2cc(C(F)(F)F)cc(C(F)(F)F)c2)cc1`, the inhibition in assay [1] and in assay [4] was 20 to 30% each time. For the compound `O=C(Nc1ccc(Oc2cc(C(F)(F)F)cc(C(F)(F)F)c2)cc1)c1ccco1`, the inhibition in assay [3] and in assay [2] was 0% throughout. Consider `N#Cc1c(Cl)cccc1Oc1ccc(-c2ncco2)cc1`, for which the inhibition in assay [2] was 0%. As to `O=C(Nc1ccc(Oc2cc(C(F)(F)F)cc(C(F)(F)F)c2)cc1)c1c(F)cccc1F`, the inhibition in assay [2] was determined as 0%. As for `O=C(Nc1ccc(Oc2cc(C(F)(F)F)cc(C(F)(F)F)c2)cc1)c1ccccc1F`, the results for the IC50 at Toll-like receptor 7 and on Toll-like receptor 8 were above 50 µM and 3 µM, respectively.

Take `O=[N+]([O-])c1c(Cl)cccc1Oc1ccc(-c2nnco2)cc1`: on Toll-like receptor 8, the half-maximal inhibitory concentration (IC50) was 0.77 µM. For the compound `O=C(Nc1ccc(Oc2cc(C(F)(F)F)cc(C(F)(F)F)c2)cc1O)c1c(F)cccc1Cl`, the inhibition in assay [3] is 0%. Besides, the 50% inhibitory concentration (IC50) at Toll-like receptor 8 stood at 4.02 µM. Take `O=C(Nc1ccc(Oc2cc(C(F)(F)F)cc(C(F)(F)F)c2)cc1)c1ccc(I)cc1F`: the 50% inhibitory concentration (IC50) at Toll-like receptor 7 and at Toll-like receptor 8 was above 50 µM in each case. Take `Nc1ccc(C(=O)Nc2ccc(Oc3cc(C(F)(F)F)cc(C(F)(F)F)c3)cc2)c(F)c1`: the IC50 on Toll-like receptor 7 and at Toll-like receptor 8 was above 50 µM each time.

Take `O=S(=O)(Nc1ccc(Oc2cc(C(F)(F)F)cc(C(F)(F)F)c2)cc1)c1ccccc1F`: the inhibition in assay [3] and in assay [2] was 0% throughout.

In the case of `O=C(Nc1ccc(Oc2cc(C(F)(F)F)cc(C(F)(F)F)c2)cc1)c1ccc(O)cc1F`, the inhibition in assay [3] amounted to 0%. Moreover, at Toll-like receptor 8, the IC50 was above 50 µM. Turning to `O=S(=O)(Nc1ccc(Oc2cc(C(F)(F)F)cc(C(F)(F)F)c2)cc1)c1c(F)cccc1Cl`, the inhibition in assay [3] and in assay [2] was 0% each time.

As for `O=C(Nc1ccc(Oc2cccc(C(F)(F)F)c2)cc1)c1c(F)cccc1Cl`, the half-inhibitory concentration (IC50) on Toll-like receptor 7 was determined as 2.65 µM; on Toll-like receptor 8, 2.41 µM.
